Source: ChEMBL document CHEMBL3351385, “Synthesis and preliminary mechanistic evaluation of 5-(p-tolyl)-1-(quinolin-2-yl)pyrazole-3-carboxylic acid amides with potent antiproliferative activity on human cancer cell lines” (Eur J Med Chem, 2014)
The source made the active and inactive calls. The rule behind the calls is not given here.

Legend:
[1] = biological target: Serine/threonine-protein kinase ULK2 (Homo sapiens) (UniProt Q8IYT8); test: Inhibition of ULK2 (unknown origin) assessed as remaining enzyme activity at 10 uM by radioactive [33P]-ATP filter binding assay
[2] = biological target: Insulin-like growth factor 1 receptor (Homo sapiens) (UniProt P08069); test: Inhibition of IGF1R (unknown origin) assessed as remaining enzyme activity at 10 uM by radioactive [33P]-ATP filter binding assay
[3] = biological target: Mitogen-activated protein kinase 11 (Homo sapiens) (UniProt Q15759); test: Inhibition of p38beta (unknown origin) assessed as remaining enzyme activity at 10 uM by radioactive [33P]-ATP filter binding assay
[4] = biological target: Dual specificity tyrosine-phosphorylation-regulated kinase 1A (Homo sapiens) (UniProt Q13627); test: Inhibition of DYRK1A (unknown origin) assessed as remaining enzyme activity at 10 uM by radioactive [33P]-ATP filter binding assay
Summary of the method: (§1)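 A single 10 µM concentration was tested across a 140-kinase panel. Activity was measured by a radioactive 33P-ATP filter-binding assay run at the International Center for Kinase Profiling, University of Dundee.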

[5] = biological target: Mitogen-activated protein kinase kinase kinase 5 (Homo sapiens) (UniProt Q99683); test: Inhibition of ASK1 (unknown origin) assessed as remaining enzyme activity at 10 uM by radioactive [33P]-ATP filter binding assay; summary of the method: as §1
[6] = biological target: Dual specificity tyrosine-phosphorylation-regulated kinase 2 (Homo sapiens) (UniProt Q92630); test: Inhibition of DYRK2 (unknown origin) assessed as remaining enzyme activity at 10 uM by radioactive [33P]-ATP filter binding assay; summary of the method: as §1
[7] = biological target: MAP/microtubule affinity-regulating kinase 4 (Homo sapiens) (UniProt Q96L34); test: Inhibition of MARK4 (unknown origin) assessed as remaining enzyme activity at 10 uM by radioactive [33P]-ATP filter binding assay
Chain of MAP/microtubule affinity-regulating kinase 4 (Homo sapiens) (Q96L34 whole entry): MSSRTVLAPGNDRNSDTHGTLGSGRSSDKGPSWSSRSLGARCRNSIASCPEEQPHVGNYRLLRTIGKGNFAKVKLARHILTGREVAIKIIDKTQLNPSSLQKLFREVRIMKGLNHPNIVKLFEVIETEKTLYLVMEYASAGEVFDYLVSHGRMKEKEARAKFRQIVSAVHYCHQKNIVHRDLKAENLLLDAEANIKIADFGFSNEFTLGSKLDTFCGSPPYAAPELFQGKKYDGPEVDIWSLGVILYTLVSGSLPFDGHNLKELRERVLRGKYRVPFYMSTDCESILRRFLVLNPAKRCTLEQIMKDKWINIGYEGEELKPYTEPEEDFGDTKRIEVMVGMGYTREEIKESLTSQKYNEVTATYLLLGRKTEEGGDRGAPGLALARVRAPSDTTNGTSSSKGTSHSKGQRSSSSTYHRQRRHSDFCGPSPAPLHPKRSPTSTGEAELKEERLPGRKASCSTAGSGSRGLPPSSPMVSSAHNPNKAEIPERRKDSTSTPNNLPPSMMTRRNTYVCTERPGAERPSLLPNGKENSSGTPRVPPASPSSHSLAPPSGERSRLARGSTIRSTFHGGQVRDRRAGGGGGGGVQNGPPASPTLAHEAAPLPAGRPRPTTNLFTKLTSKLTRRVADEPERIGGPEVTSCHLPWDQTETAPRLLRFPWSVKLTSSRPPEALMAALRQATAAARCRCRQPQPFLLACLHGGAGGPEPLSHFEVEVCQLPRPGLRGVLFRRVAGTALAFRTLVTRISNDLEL

[8] = biological target: Mitogen-activated protein kinase 15 (Homo sapiens) (UniProt Q8TD08); test: Inhibition of ERK8 (unknown origin) assessed as remaining enzyme activity at 10 uM by radioactive [33P]-ATP filter binding assay; summary of the method: as §1
[9] = biological target: MAP kinase-activated protein kinase 5 (Homo sapiens) (UniProt Q8IW41); test: Inhibition of PRAK (unknown origin) assessed as remaining enzyme activity at 10 uM by radioactive [33P]-ATP filter binding assay
Chain of MAP kinase-activated protein kinase 5 (Homo sapiens) (Q8IW41 whole entry): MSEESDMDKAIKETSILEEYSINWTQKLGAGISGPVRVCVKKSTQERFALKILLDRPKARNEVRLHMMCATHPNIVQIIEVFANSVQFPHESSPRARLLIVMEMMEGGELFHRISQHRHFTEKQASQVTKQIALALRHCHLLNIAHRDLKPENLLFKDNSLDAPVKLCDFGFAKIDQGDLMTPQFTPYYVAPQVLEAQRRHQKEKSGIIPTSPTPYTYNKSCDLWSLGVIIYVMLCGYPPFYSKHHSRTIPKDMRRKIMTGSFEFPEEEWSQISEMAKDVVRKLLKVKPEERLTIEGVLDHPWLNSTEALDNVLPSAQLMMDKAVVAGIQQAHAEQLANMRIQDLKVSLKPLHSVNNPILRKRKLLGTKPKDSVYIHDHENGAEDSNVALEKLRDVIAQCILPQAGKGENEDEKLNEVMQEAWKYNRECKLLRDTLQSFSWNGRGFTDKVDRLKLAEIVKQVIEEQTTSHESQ

[10] = biological target: Misshapen-like kinase 1 (Homo sapiens) (UniProt Q8N4C8); test: Inhibition of MINK1 (unknown origin) assessed as remaining enzyme activity at 10 uM by radioactive [33P]-ATP filter binding assay
Chain of Misshapen-like kinase 1 (Homo sapiens) (Q8N4C8 whole entry, looked up): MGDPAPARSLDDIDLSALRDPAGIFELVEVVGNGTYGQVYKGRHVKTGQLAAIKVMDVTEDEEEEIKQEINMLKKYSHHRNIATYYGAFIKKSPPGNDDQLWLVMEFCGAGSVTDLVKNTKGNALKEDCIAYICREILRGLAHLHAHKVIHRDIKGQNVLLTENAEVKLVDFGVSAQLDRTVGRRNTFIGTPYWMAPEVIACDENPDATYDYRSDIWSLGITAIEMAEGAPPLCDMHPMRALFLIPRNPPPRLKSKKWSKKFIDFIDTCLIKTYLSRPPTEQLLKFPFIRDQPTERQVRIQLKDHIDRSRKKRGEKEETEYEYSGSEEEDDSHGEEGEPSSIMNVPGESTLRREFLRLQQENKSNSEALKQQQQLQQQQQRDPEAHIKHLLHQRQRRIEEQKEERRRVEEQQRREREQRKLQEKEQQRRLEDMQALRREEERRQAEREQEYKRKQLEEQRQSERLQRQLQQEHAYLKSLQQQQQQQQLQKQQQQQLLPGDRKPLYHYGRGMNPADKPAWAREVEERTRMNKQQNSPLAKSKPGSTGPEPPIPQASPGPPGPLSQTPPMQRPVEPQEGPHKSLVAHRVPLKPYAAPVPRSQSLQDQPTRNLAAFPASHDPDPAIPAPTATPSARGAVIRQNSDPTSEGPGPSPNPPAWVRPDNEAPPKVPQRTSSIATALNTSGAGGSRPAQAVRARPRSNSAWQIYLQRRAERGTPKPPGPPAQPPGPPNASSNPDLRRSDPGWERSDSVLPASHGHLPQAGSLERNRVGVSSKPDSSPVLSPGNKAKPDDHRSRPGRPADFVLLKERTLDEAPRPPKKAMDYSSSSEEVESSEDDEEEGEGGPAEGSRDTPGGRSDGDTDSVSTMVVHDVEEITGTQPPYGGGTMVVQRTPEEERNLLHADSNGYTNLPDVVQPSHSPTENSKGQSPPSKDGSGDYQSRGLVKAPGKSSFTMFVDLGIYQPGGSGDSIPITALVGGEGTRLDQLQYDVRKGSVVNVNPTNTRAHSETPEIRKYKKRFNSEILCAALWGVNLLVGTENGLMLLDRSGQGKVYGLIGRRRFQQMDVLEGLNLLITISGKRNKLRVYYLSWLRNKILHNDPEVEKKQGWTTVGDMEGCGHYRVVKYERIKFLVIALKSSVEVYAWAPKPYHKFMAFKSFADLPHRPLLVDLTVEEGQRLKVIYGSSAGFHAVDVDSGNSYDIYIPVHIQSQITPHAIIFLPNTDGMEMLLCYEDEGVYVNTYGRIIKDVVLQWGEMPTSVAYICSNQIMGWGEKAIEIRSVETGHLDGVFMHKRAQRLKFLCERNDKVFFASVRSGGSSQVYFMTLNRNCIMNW

Huh-7 = test: Induction of cell death in human HuH7 cells assessed as nuclear condensation at cytotoxic IC50 level after 72 hrs by Hoechst 33258 staining based […]; format: functional
Summary of the method: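 Cells were washed in cold PBS, fixed 10 min in cold methanol and stained with Hoechst 33258 at 3 µg/mL for 5 min in the dark. Nuclear condensation and fragmentation were examined by fluorescence microscopy at 40×.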

Tubulin (Homo sapiens) = Tubulin (Homo sapiens) (UniProt P68371+Q9H4B7+P0DPH7+P68366+Q13509+Q71U36+P04350+Q3ZCM7+P07437+P68363+Q9BQE3+Q6PEY2+Q13885+Q9BVA1+Q9BUF5); test: Inhibition of tubulin polymerization (unknown origin); format: protein-complex assay
[11] = biological target: Mitogen-activated protein kinase kinase kinase 11 (Homo sapiens) (UniProt Q16584); test: Inhibition of MLK3 (unknown origin) assessed as remaining enzyme activity at 10 uM by radioactive [33P]-ATP filter binding assay
[12] = biological target: Calcium/calmodulin-dependent protein kinase kinase 2 (Homo sapiens) (UniProt Q96RR4); test: Inhibition of CAMKKB (unknown origin) assessed as remaining enzyme activity at 10 uM by radioactive [33P]-ATP filter binding assay; summary of the method: as §1
Chain of Calcium/calmodulin-dependent protein kinase kinase 2 (Homo sapiens) (Q96RR4 2-588 limits assumed): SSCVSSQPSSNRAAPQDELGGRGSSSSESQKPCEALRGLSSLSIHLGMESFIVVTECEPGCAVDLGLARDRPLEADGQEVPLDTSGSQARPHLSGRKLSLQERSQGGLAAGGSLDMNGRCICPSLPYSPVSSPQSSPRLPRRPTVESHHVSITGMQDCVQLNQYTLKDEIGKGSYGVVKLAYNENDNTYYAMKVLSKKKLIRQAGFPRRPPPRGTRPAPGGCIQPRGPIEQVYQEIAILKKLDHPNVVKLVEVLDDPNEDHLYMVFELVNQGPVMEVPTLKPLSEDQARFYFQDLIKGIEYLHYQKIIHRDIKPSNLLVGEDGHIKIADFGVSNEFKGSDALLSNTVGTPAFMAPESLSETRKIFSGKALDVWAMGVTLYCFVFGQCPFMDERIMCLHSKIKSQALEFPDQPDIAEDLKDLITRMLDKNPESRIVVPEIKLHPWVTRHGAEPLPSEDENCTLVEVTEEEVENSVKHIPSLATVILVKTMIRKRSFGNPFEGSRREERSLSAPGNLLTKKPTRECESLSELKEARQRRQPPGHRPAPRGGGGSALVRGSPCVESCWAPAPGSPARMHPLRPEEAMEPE

[13] = biological target: Ephrin type-B receptor 3 (Homo sapiens) (UniProt P54753); test: Inhibition of EPHB3 (unknown origin) assessed as remaining enzyme activity at 10 uM by radioactive [33P]-ATP filter binding assay; summary of the method: as §1
[14] = biological target: Tau-tubulin kinase 1 (Homo sapiens) (UniProt Q5TCY1); test: Inhibition of TTBK1 (unknown origin) assessed as remaining enzyme activity at 10 uM by radioactive [33P]-ATP filter binding assay
[15] = biological target: Serine/threonine-protein kinase SIK2 (Homo sapiens) (UniProt Q9H0K1); test: Inhibition of SIK2 (unknown origin) assessed as remaining enzyme activity at 10 uM by radioactive [33P]-ATP filter binding assay
Chain of Serine/threonine-protein kinase SIK2 (Homo sapiens) (Q9H0K1 whole entry, looked up): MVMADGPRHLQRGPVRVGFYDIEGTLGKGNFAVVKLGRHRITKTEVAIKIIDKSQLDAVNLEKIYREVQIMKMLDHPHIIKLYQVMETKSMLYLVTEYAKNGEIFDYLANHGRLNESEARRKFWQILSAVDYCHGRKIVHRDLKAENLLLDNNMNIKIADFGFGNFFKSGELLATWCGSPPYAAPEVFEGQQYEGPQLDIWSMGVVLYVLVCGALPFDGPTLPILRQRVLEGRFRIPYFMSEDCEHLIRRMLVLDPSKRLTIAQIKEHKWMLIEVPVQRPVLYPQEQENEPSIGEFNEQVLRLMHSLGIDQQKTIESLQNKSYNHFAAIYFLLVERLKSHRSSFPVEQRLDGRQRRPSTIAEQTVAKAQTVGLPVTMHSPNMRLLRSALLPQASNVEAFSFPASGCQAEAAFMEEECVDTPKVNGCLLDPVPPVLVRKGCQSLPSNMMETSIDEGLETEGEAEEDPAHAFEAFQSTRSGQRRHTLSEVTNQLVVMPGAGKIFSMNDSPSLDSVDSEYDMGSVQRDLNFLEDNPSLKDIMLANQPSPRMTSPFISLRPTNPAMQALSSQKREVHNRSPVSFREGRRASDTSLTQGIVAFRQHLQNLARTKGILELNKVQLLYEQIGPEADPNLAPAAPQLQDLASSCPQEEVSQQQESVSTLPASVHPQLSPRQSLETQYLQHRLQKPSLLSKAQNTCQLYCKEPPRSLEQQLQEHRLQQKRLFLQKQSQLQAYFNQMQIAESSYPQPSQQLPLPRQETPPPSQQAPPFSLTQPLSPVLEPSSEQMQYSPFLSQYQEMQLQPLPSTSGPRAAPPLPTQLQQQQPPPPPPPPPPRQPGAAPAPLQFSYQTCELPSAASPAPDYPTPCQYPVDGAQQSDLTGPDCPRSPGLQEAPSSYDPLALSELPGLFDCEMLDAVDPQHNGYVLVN

[16] = biological target: Serine/threonine-protein kinase Nek2 (Homo sapiens) (UniProt P51955); test: Inhibition of NEK2A (unknown origin) assessed as remaining enzyme activity at 10 uM by radioactive [33P]-ATP filter binding assay
[17] = biological target: Serine/threonine-protein kinase Chk2 (Homo sapiens) (UniProt O96017); test: Inhibition of CHK2 (unknown origin) assessed as remaining enzyme activity at 10 uM by radioactive [33P]-ATP filter binding assay; summary of the method: as §1
[18] = biological target: Serine/threonine-protein kinase 3 (Homo sapiens) (UniProt Q13188); test: Inhibition of MST2 (unknown origin) assessed as remaining enzyme activity at 10 uM by radioactive [33P]-ATP filter binding assay
[19] = biological target: Ribosomal protein S6 kinase alpha-3 (Homo sapiens) (UniProt P51812); test: Inhibition of RSK2 (unknown origin) assessed as remaining enzyme activity at 10 uM by radioactive [33P]-ATP filter binding assay
[20] = biological target: Interleukin-1 receptor-associated kinase 1 (Homo sapiens) (UniProt P51617); test: Inhibition of IRAK1 (unknown origin) assessed as remaining enzyme activity at 10 uM by radioactive [33P]-ATP filter binding assay
Chain of Interleukin-1 receptor-associated kinase 1 (Homo sapiens) (P51617 whole entry, looked up): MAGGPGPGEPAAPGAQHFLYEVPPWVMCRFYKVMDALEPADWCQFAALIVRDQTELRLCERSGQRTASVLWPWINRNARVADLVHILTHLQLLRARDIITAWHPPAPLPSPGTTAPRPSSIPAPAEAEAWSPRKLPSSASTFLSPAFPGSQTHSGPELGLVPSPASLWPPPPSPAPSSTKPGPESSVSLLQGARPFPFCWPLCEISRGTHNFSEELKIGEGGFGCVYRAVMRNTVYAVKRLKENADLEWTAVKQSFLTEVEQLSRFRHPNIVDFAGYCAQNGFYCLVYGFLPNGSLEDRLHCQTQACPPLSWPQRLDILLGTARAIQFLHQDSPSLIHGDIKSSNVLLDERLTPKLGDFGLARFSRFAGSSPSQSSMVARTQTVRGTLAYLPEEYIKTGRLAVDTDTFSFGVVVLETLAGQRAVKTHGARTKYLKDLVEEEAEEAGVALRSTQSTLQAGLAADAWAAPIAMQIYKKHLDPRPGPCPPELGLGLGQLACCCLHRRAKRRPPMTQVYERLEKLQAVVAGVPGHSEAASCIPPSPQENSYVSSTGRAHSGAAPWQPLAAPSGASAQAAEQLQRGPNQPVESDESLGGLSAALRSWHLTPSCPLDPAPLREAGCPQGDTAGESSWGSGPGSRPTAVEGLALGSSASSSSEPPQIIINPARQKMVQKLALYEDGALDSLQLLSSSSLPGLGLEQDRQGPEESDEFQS

[21] = biological target: MAP kinase-activated protein kinase 2 (Homo sapiens) (UniProt P49137); test: Inhibition of MAPKAPK2 (unknown origin) assessed as remaining enzyme activity at 10 uM by radioactive [33P]-ATP filter binding assay
[22] = biological target: Tyrosine-protein kinase Lck (Homo sapiens) (UniProt P06239); test: Inhibition of LCK (unknown origin) assessed as remaining enzyme activity at 10 uM by radioactive [33P]-ATP filter binding assay

Activity [1]: 112%
Activity [2]: 98%
Activity [3]: 107%
Activity [4]: 68%
Activity [5]: 97%
Activity [6]: 96%
Activity [7]: 76%
Activity [9]: 88%
Activity [10]: 114%
inhibition (Tubulin (Homo sapiens)): inactive
Activity [11]: 76%
Activity [12]: 85%
Activity [13]: 109%
Activity [14]: 104%
Activity [15]: 106%
Activity [16]: 90%
Activity [17]: 94%
Activity [18]: 104%
Activity [19]: 86%
Activity [20]: 109%
Activity [21]: 84%
Activity [22]: 99%
Structure (SMILES): Cc1ccc(-c2cc(C(=O)Nc3ccnc(Cl)c3)nn2-c2ccc3ccccc3n2)cc1
Activity [8]: 106%
Activity (Huh-7): Active
